# KCNK3 block: human KCNK3 channel inhibition, primary screen. O14649. B-score at 10 µM. 340,000 compounds, 0.84% hits. AID 602410. CHO-KCNK3 thallium flux, FluxOR fluorescence; active compounds read low;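 active = B-score under library mean minus 4 SD, starting fluorescence ratio at most library mean plus 5 SD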;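 note: more negative B-score means stronger inhibition of thallium flux through KCNK3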
# KCNK9 block: inhibitors of human KCNK9 two-pore domain potassium channel | Q9NPC2 | HEK293 KCNK9, FluxOR thallium flux fluorescence; active compounds read low | B-score at 10 µM | 310,000 compounds, 1.2% hits | AID 488922;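 active = ratio B-score over 3 SD below the library mean, with starting fluorescence within 5 SD of its mean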;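 note: negative B-score means less thallium flux so channel inhibition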
# KCNQ1 act: human KCNQ1 channel potentiation or activation | CHO-K1 KCNQ1, thallium flux FluxOR fluorescence; active compounds read high | B-score at 10 µM | 310,000 compounds, 0.35% hits | AID 2648;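 active = fluorescence ratio B-score, a plate-corrected score, at least three library SD, with initial intensity B-score within 5 SD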
#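 Doses: Single concentration per compound, DMSO matched to controls | Test system: KCNQ1-transfected CHO-K1 cells | Timing: 90 min dye loading and 20 min compound exposure, both at room temperature | Measured by: Kinetic FluxOR thallium fluorescence, 10-s 1-Hz baseline, 110-s post-stimulus read | Medium: Assay buffer with matched DMSO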
# KCNQ1 block: human KCNQ1 channel inhibition; P51787; CHO-K1 KCNQ1, FluxOR thallium flux fluorescence; active compounds read high; B-score at 10 µM; 310,000 compounds, 1.3% hits; AID 2642;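 active = compounds whose thallium flux B-score, printed positive for inhibition, exceeds three library SD while starting fluorescence stays within three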;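 note: channel opened by potassium depolarization with thallium stimulus after 20 min compound exposure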
# hERG rescue: hERG (human) protection from proarrhythmic block. Q12809. CHO-hERG, FluxOR thallium flux, dofetilide IC70 present. activation (rescue from dofetilide block), less the hit threshold, % at 10 µM. 310,000 compounds, 0.51% hits;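 active = activation above the mean of controls blocked by dofetilide plus 5 SD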;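 note: thallium influx through hERG after potassium depolarization seen as dye fluorescence rise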
# KCNK9 block conf: confirmation of human KCNK9 potassium channel inhibitors. shares compounds with KCNK9 block. HEK293 KCNK9 cells, FluxOR thallium flux fluorescence. inhibition, % at 10 µM. 4,900 compounds, 43% hits. AID 492992;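 active = thallium signal inhibited by more than 5 SD of the compound-free buffer control wells, on both duplicate plates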;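 note: 0% = assay buffer control wells without compound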
# Kir2-1 spec: tests whether KCNK9 modulators also affect mouse Kir2.1 | shares compounds with KCNK9 block | Kir2.1 cells, FluxOR thallium flux fluorescence | inhibition, % at 10 µM | 4,900 compounds, 4% hits;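 active = thallium signal drop more than 5 SD beyond the mean of the no-compound control wells, seen in both duplicate plates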;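 note: signal is fluorescence rise after thallium addition divided by baseline fluorescence; plate controls were assay buffer only for no effect and full block by chlorpromazine control for full effect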
# KCNK9 uninduced: second check of KCNK9 modulator effects in non-induced HEK293 cells | FluxOR thallium flux | inhibition, % at 10 µM | AID 492997 | shares compounds with KCNK9 block | 4,900 compounds, 40% hits;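 active = thallium signal drop beyond 5 SD of the untreated control mean, on both duplicate plates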;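 note: plate controls were buffer only IC0 wells for no effect and SID17386958 at its maximal inhibitory level for full effect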
# KCNK3 inh conf: human KCNK3 channel inhibition, confirmation assay. shares compounds with KCNK3 block. CHO-KCNK3 thallium flux, FluxOR fluorescence; 0% buffer, 100% carvedilol maximal block. ratio percent of control, % at 10 µM. 2,400 compounds, 99% hits. AID 651638;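 active = ratio percent of control, averaged over triplicates, above buffer control mean plus 5 SD, cut at about 64% in these data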;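 note: ratio is the fluorescence rise from min to max over baseline after thallium stimulus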
# KCNK3 uninduced: activity in cells without induced KCNK3 expression; shares compounds with KCNK3 block; non-induced KCNK3 parental cells, FluxOR thallium flux; active compounds read low; thallium flux ratio (lower = more inhibition) at 10 µM; 2,400 compounds, 40% hits;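 active = thallium flux ratio, averaged over three wells, more than 5 SD below the buffer control mean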;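 note: host cells are CHO cells without KCNK3 induction; ratio is peak minus trough fluorescence over baseline then normalized to buffer controls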
# * marks the source's active call; other numbers are inactive results; i = inactive; x = no result given; ! = not confirmed by another sample. The list is not random: actives were taken first. Their share in the collection is about 3.1%.
SMILES,KCNK3 block,KCNK9 block,KCNQ1 act,KCNQ1 block,hERG rescue,KCNK9 block conf,Kir2-1 spec,KCNK9 uninduced,KCNK3 inh conf,KCNK3 uninduced
Cc1nn2c(NC(C)C)c3c(nc2c1-c1ccccc1)CCC3,-8.95*,i,i,i,-12.2,x,x,x,94.0*,i
CC1/C(=C\c2ccc(Cl)cc2)C(=O)C2CC1C2(C)C (stereo unspecified),i,i,i,i,-4.5,i,i,i,x,x
COc1ccc(C(=O)/C=C/c2ccc(OC)c(COc3ccc(F)cc3)c2)cc1,-10.4*,-13.1*,i,i,-5.2,65.5%*,i,33.0%*,129.0*,0.154*
O=C(/C=C/Nc1ccccc1C(F)(F)F)c1ccco1,-9.12*,-8.8*,i,i,-0.6,i,i,i,90.3*,i
CN(/N=C/c1cc(Cl)cc(Cl)c1O)c1c(Cl)cccc1[N+](=O)[O-],-11.3*,-13.3*,i,i,-4.6,62.5%*,i,48.5%*,115.7*,0.146*
Cc1noc(C)c1S(=O)(=O)N1CCN(c2ccc(Cl)cc2)CC1,i,i,i,i,-2.5,x,x,x,x,x
O=C(CNC(=O)c1ccccc1F)OCC(=O)c1ccc(Cl)s1,i,i,i,i,-14.7,x,x,x,x,x
Cc1cc(C=O)c(C)n1-c1ccc(NC2CCCC2)c([N+](=O)[O-])c1,-9.05*,-16.9*,i,6*,-9.2,60.5%*,i,37.0%*,121.7*,i
CCN1C(=O)[C@H]2[C@@H](c3ccc(-c4ccc(OC)cc4)cc3)N3CCCC[C@@]3(C(=O)OC)[C@H]2C1=O,i,i,i,i,-5.7,x,x,x,x,x
CCc1cc2c(N3CCN(c4ccccc4)CC3)ncnc2s1,-13.5*,i,i,i,-16.1,i,i,23.0%*,135.3*,0.148*
COc1cccc(OCCn2cc(C(=O)c3ccco3)c3ccccc32)c1,-11.5*,-15.3*,i,i,-18.1,51.5%*,i,i,118.7*,0.14*
Cc1ccc(C(=O)N(CCc2ccccc2)Cc2ccccc2)cc1S(=O)(=O)N1CCCCC1,-9.1*,-12.7*,i,i,-13.2,76.0%*,i,29.5%*,103.0*,i
COc1ccc2ccn(S(=O)(=O)c3ccccc3)c2c1,i,i,i,i,-9.4,x,x,x,x,x
O=C(CSCc1ccc(Cl)cc1)NCCSCc1ccco1,i,i,i,i,-10.6,i,i,i,x,x
Cc1ccccc1Nc1nc(Nc2ccccc2C)nc(SC2=NCCS2)n1,-12.9*,-9.89*,i,i,-6.1,37.0%*,i,26.5%*,124.0*,0.117*
Cc1ccc(C)c(Nc2cc(C)nc(-c3ccccc3O)n2)c1,-10.5*,-9.36*,i,i,-3.8,49.0%*,i,40.0%*,125.3*,0.125*
COc1ccccc1NC(=O)CN(c1ccc(C23CC4CC(CC(C4)C2)C3)cc1)S(C)(=O)=O,i,i,i,i,-11.1,i,i,i,x,x
CSc1cccc(NC(=O)c2cccc3cccnc23)c1,-9.71*,-9.6*,i,i,-4.3,27.5%*,i,31.5%*,88.0*,i
CCOC(=O)C=C(C(=O)OCC)C(=O)OCC,i,x,x,x,x,x,x,x,x,x
Clc1cccc(C2CCN(Cc3nc(COc4ccccc4)no3)C2)c1 (stereo unspecified),i,i,i,i,-13.4,i,i,i,x,x
Cc1cc(=O)[nH]c(SCC(=O)N2C(C)CCCC2C)n1 (stereo unspecified),i,i,i,i,-1.6,x,x,x,x,x
CSc1cccc(NC(N)=O)c1,i,i,i,i,-10.2,x,x,x,x,x
COc1ccccc1NC(=O)c1ccc(NC(=O)CN(C)Cc2ccccc2F)cc1,-11.4*,-9.06*,i,i,-20.7,36.0%*,i,i,97.0*,i
Cc1sc2nc(C3CC3)nc(N3CCN(C(=O)c4ccc(F)cc4)CC3)c2c1C,-13.4*,-14.3*,i,i,-7.3,29.0%*,i,28.5%*,92.3*,i
CN(C)c1ccc(NC(=O)CSc2n[nH]c(-c3ccncc3)n2)cc1,i,x,x,x,x,x,x,x,x,x
SMILES,KCNK3 block,KCNK9 block,KCNQ1 act,KCNQ1 block,hERG rescue,KCNK9 block conf,Kir2-1 spec,KCNK9 uninduced,KCNK3 inh conf,KCNK3 uninduced
Nc1ccc(C(=O)OCC(=O)N2c3ccccc3Sc3ccccc32)cc1[N+](=O)[O-],i,x,x,x,x,x,x,x,x,x
CCOCCCn1c(SCc2ccccc2)nnc1-c1ccncc1,i,i,i,i,-1.0,x,x,x,x,x
CCOC(=O)/C(C(=O)Nc1ccccc1Cl)=C1/NC(C)(C)Cc2ccccc21,-9.11*,-10*,i,i,-7.3,37.5%*,i,40.0%*,116.0*,i
Cc1ccc(-c2csc3ncnc(N4CCc5ccccc5C4)c23)cc1,i,i,i,i,-13.4,x,x,x,x,x
O=C(O)/C=C\C(=O)Nc1ccc(N2CCN(c3ccc(Cl)c(Cl)c3)CC2)cc1,i,i,i,i,-8.6,i,i,i,x,x
Nc1nc(Cl)cc(N2CCCC2)n1,i,i,i,i,-7.2,x,x,x,x,x
CSc1nc(N2CCN(c3ccccc3Cl)CC2)c2ccccc2n1,i,-14.2*,i,i,-12.3,59.5%*,i,33.5%*,104.0*,i
COc1ccc(OC)c(NC(=O)CN(Cc2ccc(F)cc2)C2CCCCC2)c1,-8.81*,-14.4*,i,i,-19.4,69.0%*,i,48.5%*,56.3*,0.118*
O=C(c1ccc(COc2ccccc2Cl)o1)N1CCN(Cc2ccc3c(c2)OCO3)CC1,-10.5*!,-11.7*,i,i,-11.8,47.0%*,i,25.0%*,123.3*,i
Clc1ccc(-n2cccc2CN2CCc3c([nH]c4ccccc34)C2c2ccccn2)nc1 (stereo unspecified),-10*,-8.54*,i,i,-25.0,38.0%*,i,25.0%*,124.7*,0.139*

# Screening results from PubChem BioAssay.
